The values that follow come from ChEMBL document CHEMBL1128218, “New alpha-thiol dipeptide dual inhibitors of angiotensin-I converting enzyme and neutral endopeptidase EC 3.4.24.11” (J Med Chem, 1995).

As usually defined, the inhibition is the drop in the measured response relative to a control, in per cent.

Format in all cases: functional, organism-based
Common to all, as to parameters: dose 10 mg/kg

Test [1] deals with T1, Angiotensin-converting enzyme (Rattus norvegicus) (UniProt P47820).
T1 sequence (whole entry): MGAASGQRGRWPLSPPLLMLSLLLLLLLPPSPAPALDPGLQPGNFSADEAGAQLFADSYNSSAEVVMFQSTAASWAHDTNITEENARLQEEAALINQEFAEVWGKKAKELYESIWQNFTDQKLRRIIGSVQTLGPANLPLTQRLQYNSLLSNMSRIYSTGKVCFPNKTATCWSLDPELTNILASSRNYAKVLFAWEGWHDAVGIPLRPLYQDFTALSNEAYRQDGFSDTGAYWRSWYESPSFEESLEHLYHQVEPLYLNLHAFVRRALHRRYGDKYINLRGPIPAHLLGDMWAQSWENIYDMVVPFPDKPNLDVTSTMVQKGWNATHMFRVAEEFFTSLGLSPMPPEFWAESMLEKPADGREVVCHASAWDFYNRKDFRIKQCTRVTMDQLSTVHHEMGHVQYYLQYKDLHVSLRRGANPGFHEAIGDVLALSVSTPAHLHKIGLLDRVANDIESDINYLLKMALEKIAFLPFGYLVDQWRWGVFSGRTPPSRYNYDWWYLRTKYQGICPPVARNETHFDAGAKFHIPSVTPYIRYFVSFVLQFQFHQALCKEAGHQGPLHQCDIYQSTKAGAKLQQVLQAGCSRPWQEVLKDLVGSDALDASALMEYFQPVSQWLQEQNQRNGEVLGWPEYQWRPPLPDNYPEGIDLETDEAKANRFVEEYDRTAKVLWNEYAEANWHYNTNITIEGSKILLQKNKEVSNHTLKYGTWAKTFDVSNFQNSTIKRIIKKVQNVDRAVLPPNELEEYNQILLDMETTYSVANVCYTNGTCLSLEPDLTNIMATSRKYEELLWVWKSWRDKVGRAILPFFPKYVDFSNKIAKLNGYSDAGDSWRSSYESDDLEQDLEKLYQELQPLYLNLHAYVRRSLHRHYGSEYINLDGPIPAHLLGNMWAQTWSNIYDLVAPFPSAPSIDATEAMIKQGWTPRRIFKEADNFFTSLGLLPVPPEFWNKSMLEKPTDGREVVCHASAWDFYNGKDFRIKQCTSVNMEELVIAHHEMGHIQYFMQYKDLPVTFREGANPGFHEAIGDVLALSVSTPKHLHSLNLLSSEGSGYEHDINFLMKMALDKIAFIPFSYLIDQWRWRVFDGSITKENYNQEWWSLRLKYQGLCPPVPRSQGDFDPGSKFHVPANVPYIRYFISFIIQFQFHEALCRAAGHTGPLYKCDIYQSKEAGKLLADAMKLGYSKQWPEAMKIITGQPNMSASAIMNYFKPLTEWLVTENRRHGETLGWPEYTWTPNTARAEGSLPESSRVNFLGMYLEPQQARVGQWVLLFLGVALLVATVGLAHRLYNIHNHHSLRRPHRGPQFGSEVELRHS
Nature of the test: Evaluation of plasma inhibition of Angiotensin I converting enzyme activity in conscious rat 2 hours after intravenous administration at a dose of 10 mg/kg. In outline: (§1)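 Male conscious normotensive Sprague-Dawley rats (275-390 g) fitted the day before with femoral arterial and venous catheters under methohexital anesthesia. Three angiotensin-I challenges (300 ng/kg iv) given as baseline. Compound given iv, ia or po (12.3 mg/kg po dose in 3% cornstarch at 1 mg/mL), then AI challenges repeated at set times. Pressor response compared with the mean baseline response and expressed as % inhibition.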

Test [2] deals with T1, Angiotensin-converting enzyme (Rattus norvegicus). Nature of the test: Evaluation of plasma inhibition of Angiotensin I converting enzyme activity in conscious rat 1 hour after intravenous administration at a dose of 10 mg/kg. In outline: as §1
Test [3] has the same target. In words: Evaluation of plasma inhibition of Angiotensin I converting enzyme activity in conscious rat 6 hours after intravenous administration at a dose of 10 mg/kg. In short, it runs like this:
as §1

Test [4] has the same target. Nature of the test: Evaluation of plasma inhibition of Angiotensin I converting enzyme activity in conscious rat 4 hours after intravenous administration at a dose of 10 mg/kg. In short, it runs like this:
as §1

Test [5] shares this target. Nature of the test: Evaluation of plasma inhibition of Angiotensin I converting enzyme activity in conscious rat 4 hour after oral administration at a dose of 10 mg/kg.
For test [6] the target is unchanged. In words: Evaluation of plasma inhibition of Angiotensin I converting enzyme activity in conscious rat 6 hour after oral administration at a dose of 10 mg/kg. In short, it runs like this: as §1
Test [7] shares this target. In words: Evaluation of plasma inhibition of Angiotensin I converting enzyme activity in conscious rat 1 hour after oral administration at a dose of 10 mg/kg.
Test [8] has the same target. Nature of the test: Evaluation of plasma inhibition of Angiotensin I converting enzyme activity in conscious rat 2 hour after oral administration at a dose of 10 mg/kg.

With `CC(C)[C@H](S)C(=O)NC1(C(=O)N[C@@H](Cc2ccc(O)cc2)C(=O)O)CC1`, the inhibition in test [1] came out at 43%; in test [2], 91%; in test [3] it was 17%; in test [4] it was 30%.
On the same counts, the results for `CC(C)[C@H](S)C(=O)NC1(C(=O)N[C@@H](CCc2ccccc2)C(=O)O)CCCC1` are 69%, 72%, 75% and 79%.
Take `O=C(CS)NC1(C(=O)N[C@@H](Cc2ccc(O)cc2)C(=O)O)CCCC1`: the inhibition stood at 15% in test [1], 44% in test [2] and 7% in test [4].
On the same counts, the results for `CC(C)[C@H](S)C(=O)NC1(C(=O)N[C@@H](Cc2ccc(O)cc2)C(=O)O)CCOCC1` are 27%, 43% and 4%.
`CC(C)[C@H](S)C(=O)NC(C)(C)C(=O)N[C@@H](Cc1ccc(O)cc1)C(=O)O`: the inhibition in test [1] came out at 81%; in test [2], 88%; in test [3], 67%; in test [4], 69%.
Regarding `CC(C)[C@H](S)C(=O)NC1(C(=O)N[C@@H](Cc2ccc(O)cc2)C(=O)O)Cc2ccccc2C1`, the inhibition in test [1] came to 59%; in test [2] it was 86%; in test [3] it was 9%; in test [4], 24%.
Taken in the same sequence, the figures for `CC(C)[C@H](S)C(=O)NC1(C(=O)N[C@@H](Cc2ccc(F)cc2)C(=O)O)CCCC1` were 80%, 85%, 28% and 38%.
On the same counts, the results for `CC(C)[C@H](S)C(=O)NC1(C(=O)N[C@@H](Cc2ccsc2)C(=O)O)CCCC1` are 100%, 97%, 71% and 87%.
Consider `CC(C)[C@H](S)C(=O)NC1(C(=O)N[C@@H](Cc2ccc(O)cc2)C(=O)O)CCCC1`, for which the inhibition amounted to 36% in test [5]; 15% in test [6]; 91% in test [1]; 90% in test [2]; 68% in test [3]; 48% in test [7]. Further, the inhibition worked out at 83% in test [4] and 59% in test [8].
Regarding `CC(C)[C@H](S)C(=O)NC1(C(=O)N[C@@H](Cc2ccccn2)C(=O)O)CCCC1`, the inhibition turned out to be 52% in test [1], 73% in test [2], 17% in test [3] and 28% in test [4].
With `CC(C)[C@H](S)C(=O)NC1(C(=O)N[C@@H](Cc2cccs2)C(=O)O)CCCC1`, the inhibition in test [1] was found to be 68%; in test [2] it was 79%; in test [3], 29%; in test [4] it was 44%.
As for `CC(C)[C@H](S)C(=O)NC1(C(=O)N[C@@H](Cc2c[nH]c3ccccc23)C(=O)O)CCCC1`, the inhibition turned out to be 29% in test [5]; 26% in test [6]; 92% in test [1]; 98% in test [2]; 82% in test [3]; 45% in test [7]. Besides, the inhibition came out at 86% in test [4] and 50% in test [8].
Regarding `O=C(O)[C@H](Cc1ccc(O)cc1)NC(=O)C1(NC(=O)[C@@H](S)Cc2ccccc2)CCCC1`, the inhibition amounted to 75% in test [1], 86% in test [2], 17% in test [3] and 43% in test [4].
